# Experimental data reported in ChEMBL document CHEMBL1127053, “3,4-Dimethyl-4-(3-hydroxyphenyl)piperidines: opioid antagonists with potent anorectant activity” (J Med Chem, 1993).
# Experiments:
# D(2) dopamine receptor = D(2) dopamine receptor (Rattus norvegicus, UniProt P61169); assay: Tested for affinity against dopamine D2 receptor using […] in rat brain; format: tissue-based
# [1] = target: Serotonin receptor 2a and 2c (5HT2A and 5HT2C) (Rattus norvegicus, UniProt P08909+P14842); assay: Tested for affinity against serotonin 5-HT2 receptor using […] (frontal cortex) in rat brain; format: tissue-based
# D(1A) dopamine receptor = D(1A) dopamine receptor (Rattus norvegicus, UniProt P18901); assay: Tested for affinity against dopamine D1 receptor using [3H]SCH-23,390 in rat brain; format: tissue-based
# D(1A) dopamine receptor, sequence (P18901 whole entry): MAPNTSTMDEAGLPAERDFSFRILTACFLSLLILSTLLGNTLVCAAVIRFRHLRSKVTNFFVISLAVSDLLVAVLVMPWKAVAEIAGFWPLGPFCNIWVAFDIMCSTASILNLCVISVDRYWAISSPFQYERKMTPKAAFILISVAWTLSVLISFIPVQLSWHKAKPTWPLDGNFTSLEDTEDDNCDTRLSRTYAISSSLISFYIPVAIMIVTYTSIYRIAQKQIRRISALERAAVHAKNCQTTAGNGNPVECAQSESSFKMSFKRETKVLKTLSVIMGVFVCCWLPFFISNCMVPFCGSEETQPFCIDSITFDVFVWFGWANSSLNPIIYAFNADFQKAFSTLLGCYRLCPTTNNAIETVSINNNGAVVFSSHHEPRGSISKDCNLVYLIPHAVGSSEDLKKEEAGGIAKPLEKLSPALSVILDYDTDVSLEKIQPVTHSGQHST
# [2] = target: Mu-type opioid receptor (Cavia porcellus) (UniProt P97266); details: Ileum, 2 nM
# Mu-type opioid receptor (Cavia porcellus), sequence (P97266 whole entry): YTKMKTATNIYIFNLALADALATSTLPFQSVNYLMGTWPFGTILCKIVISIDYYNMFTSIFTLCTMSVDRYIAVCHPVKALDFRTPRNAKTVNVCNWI
# Adrenergic receptor beta = Adrenergic receptor beta (Rattus norvegicus, UniProt P18090+P10608+P26255); assay: Tested for affinity against beta-adrenergic using [3H]dihydroalprenolol in rat brain; format: tissue-based
# Method in brief: (§1)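 Radioligand binding in cortical membranes from male Sprague-Dawley rats (110-150 g). Ligands: [3H]serotonin for 5-HT1, [3H]QNB for muscarinic, [3H]WB4101 for α1, [3H]clonidine for α2, [3H]dihydroalprenolol for β-adrenergic.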
# Rattus norvegicus = assay: Tested for concentration required to reduce the food consumption by 20 % subcutaneously; format: functional; details: Rattus norvegicus, sc; read-out: ED50
# Method in brief: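 Obese Zucker rats, 3-4 months old, trained to eat only 8 am-4 pm. Groups of 4 (2 male, 2 female), with one saline control group daily. Compound in saline with 10% DMSO, given sc on 3 consecutive days, typical doses 5.0-0.08 mg/kg (0.02-20 in some cases). Intake measured over the first 4 h. ED20 from regression of the linear portion of the dose-response curve.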
# Dopamine receptor = assay: Tested for affinity against dopamine autoreceptor using [3H]apomorphine in rat brain; format: tissue-based
# [3] = Tested for affinity against serotonin 5-HT1 receptor using [3H]5-HT in rat brain; format: tissue-based; method in brief: as §1
# [4] = target: Delta-type opioid receptor (Mus musculus) (UniProt P32300); details: Vas deferens; 2 nM
# Delta-type opioid receptor (Mus musculus), sequence (P32300 whole entry): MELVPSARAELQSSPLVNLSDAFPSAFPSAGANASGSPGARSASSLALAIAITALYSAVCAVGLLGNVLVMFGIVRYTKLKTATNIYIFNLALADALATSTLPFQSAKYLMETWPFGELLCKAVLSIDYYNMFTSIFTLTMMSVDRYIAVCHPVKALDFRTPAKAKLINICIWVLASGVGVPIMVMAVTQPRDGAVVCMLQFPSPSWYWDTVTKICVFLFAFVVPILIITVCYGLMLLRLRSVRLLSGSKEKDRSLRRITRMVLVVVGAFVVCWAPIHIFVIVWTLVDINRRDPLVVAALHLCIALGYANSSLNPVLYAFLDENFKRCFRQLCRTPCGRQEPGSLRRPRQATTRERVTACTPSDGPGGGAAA
# [5] = target: Mu-type opioid receptor (Mus musculus) (UniProt P42866); assay: Antagonistic activity towards morphine induced mu-opioid receptor by mouse writhing assay at 1.25 mg/kg subcutaneously; format: functional, organism-based; design: dose 1.25 mg/kg
# Mu-type opioid receptor (Mus musculus), sequence (P42866 whole entry): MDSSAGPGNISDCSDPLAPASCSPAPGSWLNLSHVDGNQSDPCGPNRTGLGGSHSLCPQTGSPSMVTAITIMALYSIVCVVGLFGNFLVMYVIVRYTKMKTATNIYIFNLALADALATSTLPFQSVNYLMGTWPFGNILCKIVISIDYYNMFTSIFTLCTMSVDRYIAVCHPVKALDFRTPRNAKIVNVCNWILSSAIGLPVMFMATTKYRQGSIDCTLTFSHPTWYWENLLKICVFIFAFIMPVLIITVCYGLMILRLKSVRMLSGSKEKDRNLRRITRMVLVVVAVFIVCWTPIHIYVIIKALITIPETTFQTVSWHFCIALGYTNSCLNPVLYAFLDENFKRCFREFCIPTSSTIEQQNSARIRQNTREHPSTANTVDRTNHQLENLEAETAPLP
# Method in brief: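 Mouse acetic acid writhing: 0.6% acetic acid ip, writhes counted for 10 min starting 5 min after injection. Agonist (morphine 1.25 mg/kg or U50,488 2.5 mg/kg) and antagonist given sc 20 min before acid. 5 mice/point, ≥5 doses varied 2-fold, each mouse used once. AD50 = antagonist dose reducing agonist-induced writhing inhibition to 50%.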
# [6] = target: Kappa-type opioid receptor (Rattus norvegicus) (UniProt P34975); assay: Antagonism of bremazocine induced kappa receptor diuresis in rats at a concentration of 0.08 mg/kg subcutaneously; format: functional, organism-based; design: dose 0.08 mg/kg
# Kappa-type opioid receptor (Rattus norvegicus), sequence (P34975 whole entry): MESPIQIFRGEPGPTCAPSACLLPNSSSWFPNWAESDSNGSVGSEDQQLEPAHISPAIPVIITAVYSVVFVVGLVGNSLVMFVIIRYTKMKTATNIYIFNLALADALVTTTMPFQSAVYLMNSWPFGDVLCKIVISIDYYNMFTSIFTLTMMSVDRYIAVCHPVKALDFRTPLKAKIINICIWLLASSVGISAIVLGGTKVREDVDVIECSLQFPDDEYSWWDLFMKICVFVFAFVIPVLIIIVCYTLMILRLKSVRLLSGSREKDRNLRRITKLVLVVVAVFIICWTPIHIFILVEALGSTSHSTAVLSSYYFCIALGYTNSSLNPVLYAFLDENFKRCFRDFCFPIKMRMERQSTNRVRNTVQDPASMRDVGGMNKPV
# Method in brief: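 Male Long-Evans hooded rats (350-500 g), reused no more than twice weekly. Bremazocine 0.08 mg/kg sc, test antagonist sc on the opposite side without delay. Rats housed in metabolism cages; urine volume recorded at 2 and 5 h. 3 rats/dose, doses varied 2-fold. AD50 = dose reducing cumulative 5-h induced urination by 50%.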
# [7] = target: T1, Adrenergic receptor alpha-1 (Rattus norvegicus, UniProt P15823+P23944+P43140); assay: Tested for affinity against alpha-adrenergic using [3H]WB-4101 in rat brain; format: tissue-based; method in brief: as §1
# T1 sequence (P15823 whole entry): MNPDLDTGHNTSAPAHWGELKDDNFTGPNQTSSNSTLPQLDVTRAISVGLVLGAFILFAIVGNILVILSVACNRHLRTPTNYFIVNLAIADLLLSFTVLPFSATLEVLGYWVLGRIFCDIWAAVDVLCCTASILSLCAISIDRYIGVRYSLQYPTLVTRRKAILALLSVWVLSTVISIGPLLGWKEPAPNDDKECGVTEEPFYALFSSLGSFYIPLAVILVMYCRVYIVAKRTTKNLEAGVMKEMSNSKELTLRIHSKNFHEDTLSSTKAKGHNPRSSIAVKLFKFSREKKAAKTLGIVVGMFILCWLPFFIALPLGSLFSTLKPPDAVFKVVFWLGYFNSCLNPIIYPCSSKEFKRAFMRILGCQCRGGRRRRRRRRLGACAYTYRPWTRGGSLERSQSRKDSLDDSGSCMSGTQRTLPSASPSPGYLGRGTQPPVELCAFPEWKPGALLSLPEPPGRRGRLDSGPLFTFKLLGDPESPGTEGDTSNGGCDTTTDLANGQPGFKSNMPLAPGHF
# T1 sequence (P23944 whole entry): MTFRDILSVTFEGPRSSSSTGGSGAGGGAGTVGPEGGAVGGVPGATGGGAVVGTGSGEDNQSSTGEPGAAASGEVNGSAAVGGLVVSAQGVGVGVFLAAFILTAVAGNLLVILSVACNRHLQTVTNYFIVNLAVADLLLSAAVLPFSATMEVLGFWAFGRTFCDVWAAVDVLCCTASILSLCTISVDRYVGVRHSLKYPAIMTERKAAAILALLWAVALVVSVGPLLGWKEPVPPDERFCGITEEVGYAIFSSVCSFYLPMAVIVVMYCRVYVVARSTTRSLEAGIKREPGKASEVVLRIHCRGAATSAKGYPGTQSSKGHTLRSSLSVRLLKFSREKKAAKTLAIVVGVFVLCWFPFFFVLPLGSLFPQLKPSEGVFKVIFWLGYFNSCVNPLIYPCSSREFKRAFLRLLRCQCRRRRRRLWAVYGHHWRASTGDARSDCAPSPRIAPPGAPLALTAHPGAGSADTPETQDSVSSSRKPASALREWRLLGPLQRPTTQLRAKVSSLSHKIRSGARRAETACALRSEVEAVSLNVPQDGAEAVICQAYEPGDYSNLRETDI
# T1 sequence (P43140 whole entry): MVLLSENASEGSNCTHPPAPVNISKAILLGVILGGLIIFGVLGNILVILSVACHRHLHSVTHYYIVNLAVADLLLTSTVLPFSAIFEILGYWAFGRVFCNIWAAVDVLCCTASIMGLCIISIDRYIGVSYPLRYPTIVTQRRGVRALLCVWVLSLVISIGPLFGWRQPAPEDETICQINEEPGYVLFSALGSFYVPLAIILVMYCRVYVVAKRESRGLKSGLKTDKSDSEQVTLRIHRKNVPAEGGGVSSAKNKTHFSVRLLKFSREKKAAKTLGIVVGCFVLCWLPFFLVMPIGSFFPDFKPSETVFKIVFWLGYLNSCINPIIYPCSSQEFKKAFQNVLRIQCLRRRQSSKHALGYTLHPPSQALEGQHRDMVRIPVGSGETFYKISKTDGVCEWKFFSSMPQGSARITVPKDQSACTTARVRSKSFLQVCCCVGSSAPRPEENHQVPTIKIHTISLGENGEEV
# D(2) dopamine receptor, sequence (P61169 whole entry): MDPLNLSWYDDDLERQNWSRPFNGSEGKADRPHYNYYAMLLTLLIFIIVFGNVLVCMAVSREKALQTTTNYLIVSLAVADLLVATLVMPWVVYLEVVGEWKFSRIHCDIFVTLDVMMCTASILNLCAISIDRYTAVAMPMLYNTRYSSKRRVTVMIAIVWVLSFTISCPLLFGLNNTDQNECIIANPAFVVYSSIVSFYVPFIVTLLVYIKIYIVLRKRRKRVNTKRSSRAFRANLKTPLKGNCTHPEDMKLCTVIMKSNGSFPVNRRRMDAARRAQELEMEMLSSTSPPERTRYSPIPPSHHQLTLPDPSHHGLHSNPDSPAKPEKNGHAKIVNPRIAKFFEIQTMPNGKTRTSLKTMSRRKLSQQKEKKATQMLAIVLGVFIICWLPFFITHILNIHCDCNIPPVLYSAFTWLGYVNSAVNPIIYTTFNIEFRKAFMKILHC
structure (smiles),measurement,setting,value
C[C@H]1CN(CC[C@H](O)C2CCCCC2)CC[C@@]1(C)c1cccc(O)c1,IC50,D(2) dopamine receptor,> 1 µM
same,IC50,[1],> 1 µM
same,IC50,D(1A) dopamine receptor,> 1 µM
same,Ke,[2],0.24 nM
same,IC50,Adrenergic receptor beta,> 5 µM
same,ED50,Rattus norvegicus,0.04 mg/kg
same,IC50,Dopamine receptor,> 1 µM
same,IC50,[3],> 1 µM
same,Ke,[4],1.64 nM
same,AD50,[5],0.015 mg/kg
same,AD50,[6],0.38 mg/kg
same,IC50,[7],> 5 µM
